Values after ≈ are worked out from the molar mass of the structure shown.
How the values were obtained:
Rattus norvegicus [1] = species: Rattus norvegicus; assay: Inhibitory effects on passive cutaneous anaphylaxis in rats at a dose of 1 mg/site; assay type: functional
How it was run: (§1)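 Male SD rats, eight per group, sensitized intradermally at two dorsal sites with 0.05 mL anti-ovalbumin rat IgE serum diluted 1:8 in 0.9% saline. Compound applied topically to those sites 5 h before iv challenge 48 h later with 2 mg ovalbumin plus 5 mg Evans blue in 1 mL. Extravasated dye measured 30 min later; percent inhibition versus control group.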

Rattus norvegicus [2] = species: Rattus norvegicus; assay: Evaluated for its antioxidative effect using the thiobarbituric acid (TBA) method in rat; assay type: functional
How it was run: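 Test sample in 67 mM phosphate buffer pH 7.4 mixed with 10% male Wistar rat (300–400 g) forebrain homogenate. Shaken 1 h at 37 °C, deproteinated with 20% TCA. Supernatant heated 10 min at 100 °C with 1.2% thiobarbiturate; absorbance read at 532 nm.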

Mus musculus [3] = assay: Evaluated for its inhibitory effects on 12-O-tetradecanoylphorbol-13-acetate (TPA) -induced edema in mouse ear at a dose of 100 ug/site; assay type: functional
How it was run: (§2)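 Male ICR mice, 30–40 g, 10–15 per group. Test compound applied in 25 μL acetone/pyridine/water 97:2:1 containing TPA (200 μg/mL) to the inner surface of one ear. Killed with CO2 5 h later; 6-mm ear punch weighed wet for edema. ED50 taken from three-point dose titration curves.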

Mus musculus [4] = assay: Inhibitory effects on arachidonic acid (AA) induced mouse ear edema at a dose of 100 ug/ear; assay type: functional
How it was run: (§3)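 Male ICR mice (30–40 g, 10–15 per group). Compound in 25 μL acetone/pyridine/water 97:2:1 with arachidonic acid (50 mg/mL) applied to inner surface of one ear. After 1 h, CO2 sacrifice, 6-mm disk punched, edema measured as change in wet weight versus controls.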

Mus musculus [5] = species: Mus musculus; assay: Inhibitory effects on delayed type hypersensitive reaction in mouse ears at a dose of 300 ug/site; assay type: functional
How it was run: (§4)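 ICR mice, 10 or 12 per group, sensitized by abdominal swabbing with 0.1 mL antigen in acetone (7% picryl chloride or 1% OXA). DTH response assessed in mouse ears.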

Cavia porcellus [6] = assay: Compound was evaluated for maximization test in guinea pigs and the edema was observed for the experiment 0; assay type: functional
How it was run: (§5)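 Maximization test in guinea pigs with the dorsal neck region clipped and then shaved. Skin reactions were read at 24 and 48 h. Erythema was graded 0–4 and edema 0–3, and values are counts of animals at each grade. Groups held 6 animals, or 4 in the control-paired group.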

Cavia porcellus [7] = species: Cavia porcellus; assay: Compound was evaluated for maximization test in guinea pigs and the erythema was observed for the experiment 0; assay type: functional; how it was run: as §5
Cavia porcellus [8] = species: Cavia porcellus; assay: Compound was evaluated for maximization test in guinea pigs and the erythema was observed for the experiment 1; assay type: functional; how it was run: as §5
Cavia porcellus [9] = assay: Compound was evaluated for maximization test in guinea pigs and the edema was observed for the experiment 1; assay type: functional; how it was run: as §5
Cavia porcellus [10] = assay: Compound was evaluated for maximization test in guinea pigs and the edema was observed for the experiment 3; assay type: functional; how it was run: as §5
Cavia porcellus [11] = species: Cavia porcellus; assay: Compound was evaluated for maximization test in guinea pigs and the erythema was observed for the experiment 2;3/0; assay type: functional; how it was run: as §5
Cavia porcellus [12] = assay: Compound was evaluated for maximization test in guinea pigs and the edema was observed for the experiment 2;4/4; assay type: functional; how it was run: as §5
Cavia porcellus [13] = species: Cavia porcellus; assay: Compound was evaluated for maximization test in guinea pigs and the erythema was observed for the experiment 4;0/2; assay type: functional; how it was run: as §5
Cavia porcellus [14] = species: Cavia porcellus; assay: Compound was evaluated for maximization test in guinea pigs and the erythema was observed for the experiment 3;1/2; assay type: functional; how it was run: as §5
Oryctolagus cuniculus [15] = species: Oryctolagus cuniculus; assay: Compound was evaluated for primary irritation test by applying at the intact site and the average score was reported. Number of animals tested =6; assay type: toxicity, organism-based; details: rabbit, in vivo, topical_or_ocular
How it was run: (§6)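 Rabbit backs shaved and depilated; 0.5 g compound applied to four sites (two intact, two abraded) under gauze for 24 h. Sites examined grossly 24 and 72 h after removing covering; scored by Draize method.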

Oryctolagus cuniculus [16] = species: Oryctolagus cuniculus; assay: Compound was evaluated for primary irritation test by applying at the abraded site and the average score was reported. Number of animals tested =6; assay type: toxicity, organism-based; details: rabbit, in vivo, topical_or_ocular; how it was run: as §6
Mus musculus [17] = species: Mus musculus; assay: Compound was evaluated for its effective dose to inhibit picryl chloride induced delayed type hypersensitivity; assay type: functional; how it was run: as §4
Mus musculus [18] = assay: Compound was evaluated for its inhibitory effects on arachidonic acid induced ear edema at a dose of 100 (ug / ear); assay type: functional; how it was run: as §3
Rattus norvegicus [19] = species: Rattus norvegicus; assay: Compound was evaluated for its inhibitory effects on passive cutaneous anaphylaxis in rats at a dose of 2.5 mg/site; assay type: functional; how it was run: as §1
Mus musculus [20] = assay: Compound was evaluated for its inhibitory effects on 12-O-tetradecanoylphorbol-13-acetate -induced edema; assay type: functional; how it was run: as §2
Mus musculus [21] = species: Mus musculus; assay: Compound was evaluated for its effective dose to inhibit oxazolone- induced delayed type hypersensitivity; assay type: functional; how it was run: as §4
Rattus norvegicus [22] = species: Rattus norvegicus; assay: Compound was evaluated for its inhibitory effects on passive cutaneous anaphylaxis in rats at a dose of 1 mg/site; assay type: functional; how it was run: as §1
Rattus norvegicus [23] = species: Rattus norvegicus; assay: Compound was evaluated for its inhibitory effects on passive cutaneous anaphylaxis in rats at a dose of 1 (mg / site).; assay type: functional; how it was run: as §1
Mus musculus [24] = assay: Compound was evaluated for its inhibitory effects on 12-O-tetradecanoylphorbol-13-acetate -induced edema.
Rattus norvegicus [25] = species: Rattus norvegicus; assay: Compound was evaluated for its inhibitory effects on passive cutaneous anaphylaxis in rats at a dose of 2.5 (mg / site).; assay type: functional; how it was run: as §1
Mus musculus [26] = species: Mus musculus; assay: Compound was evaluated for its effective dose to inhibit oxazolone- induced delayed type hypersensitivity
Mus musculus [27] = assay: Compound was evaluated for its inhibitory effects on arachidonic acid induced ear edema at a dose of 100 (ug / ear)
Mus musculus [28] = species: Mus musculus; assay: Compound was evaluated for its effective dose to inhibit picryl chloride induced delayed type hypersensitivity.
Mus musculus [29] = assay: Compound was evaluated for its inhibitory effects on 12-O-tetradecanoylphorbol-13-acetate (TPA) -induced edema in mouse ear at a dose of 100 ug/site; assay type: functional; how it was run: as §2
Mus musculus [30] = species: Mus musculus; assay: Compound was evaluated for its inhibitory effects on delayed type hypersensitive reaction in mouse ears at a dose of 300 ug/site; assay type: functional; how it was run: as §4
Mus musculus [31] = assay: Compound was evaluated for its inhibitory effects on arachidonic acid (AA) induced mouse ear edema at a dose of 100 ug/ear; assay type: functional; how it was run: as §3

Row | Structure (SMILES) | Inhibition (Rattus norvegicus [1]) | IC50 (Rattus norvegicus [2]) | Inhibition (Mus musculus [3]) | Inhibition (Mus musculus [4]) | Inhibition (Mus musculus [5]) | other results
1 | Cc1ccc(O)c(NCCCN2CCCN(C(c3ccccc3)c3ccc(Cl)cc3)CC2)c1 (stereo not drawn) | 36.4% | 0.013 µg/mL (≈ 0.028 µM) | 87% | 50.3% | – | –
2 | Cc1ccc(O)c(N(CCCN2CCC(C(O)(c3ccccc3)c3ccc(Cl)cc3)CC2)C(C)C)c1 (stereo not drawn) | 48.3% | 1 µg/mL (≈ 1.97 µM) | 89.3% | 48.5% | 18.7% | –
3 | O=[N+]([O-])c1ccc(Cl)c([N+](=O)[O-])c1 | – | – | – | – | – | Edema (Cavia porcellus [6]): 0; Erythema (Cavia porcellus [7]): 0; Erythema (Cavia porcellus [8]): 0; Edema (Cavia porcellus [9]): 0; Edema (Cavia porcellus [10]): 0; Erythema (Cavia porcellus [11]): 3; Edema (Cavia porcellus [12]): 4; Erythema (Cavia porcellus [13]): 0; Erythema (Cavia porcellus [14]): 1
4 | Cc1ccc(O)c(N(CCCN2CCC(C(O)(c3ccccc3)c3ccccc3)CC2)C(C)C)c1 | – | 0.79 µg/mL (≈ 1.67 µM) | 39.2% | – | – | –
5 | Cc1ccc(O)c(NCCCN2CCN(C(c3ccccc3)c3ccc(Cl)cc3)CC2)c1 (stereo not drawn) | 48.5% | 0.12 µg/mL (≈ 0.267 µM) | – | 67.7% | 62% | Average score (Oryctolagus cuniculus [15]): 0; Average score (Oryctolagus cuniculus [16]): 0
6 | Cc1ccc(O)c(NCCCN2CCN(C(c3ccc(F)cc3)c3ccc(F)cc3)CC2)c1 | 31.7% | 0.1 µg/mL (≈ 0.221 µM) | – | 51% | 79.2% | ED50 (Mus musculus [17]): 52.9 µg/mL (≈ 117 µM); ED50 (Mus musculus [18]): 107.9 µg/mL (≈ 239 µM); Average score (Oryctolagus cuniculus [15]): 0; Inhibition (Rattus norvegicus [19]): 51.9%; ED50 (Mus musculus [20]): 47 µg/mL (≈ 104 µM); Average score (Oryctolagus cuniculus [16]): 0; ED50 (Mus musculus [21]): 47.8 µg/mL (≈ 106 µM)
7 | Cc1ccc(O)c(N(CCCN2CCN(C(c3ccc(F)cc3)c3ccc(F)cc3)CC2)C(C)C)c1 | – | 1.2 µg/mL (≈ 2.43 µM) | 24.2% | – | – | –
8 | Cc1ccc(O)c(NCCCN2CCC(OC(c3ccc(F)cc3)c3ccc(F)cc3)CC2)c1 | 39% | 0.028 µg/mL (≈ 0.06 µM) | 61.8% | 49.8% | 59.3% | –
9 | Cc1ccc(O)c(N(CCCN2CCN(C(c3ccccc3)c3ccccc3)CC2)C(C)C)c1 | – | 0.29 µg/mL (≈ 0.634 µM) | 42.6% | – | – | –
10 | Cc1ccc(O)c(NCCN2CCN(C(c3ccccc3)c3ccccc3)CC2)c1 | 32.8% | 0.045 µg/mL (≈ 0.112 µM) | 75.3% | 48.1% | 62% | –
11 | Cc1ccc(O)c(N(C)CCCN2CCN(C(c3ccccc3)c3ccc(Cl)cc3)CC2)c1 (stereo not drawn) | – | 0.27 µg/mL (≈ 0.582 µM) | 51.8% | – | – | –
12 | Cc1ccc(O)c(N(C)CCCN2CCN(C(c3ccccc3)c3ccccc3)CC2)c1 | – | 0.3 µg/mL (≈ 0.698 µM) | 50.9% | – | – | –
13 | CC(C)(C)c1ccc(O)c(NCCCN2CCN(C(c3ccccc3)c3ccc(Cl)cc3)CC2)c1 (stereo not drawn) | 12.6% | 0.068 µg/mL (≈ 0.138 µM) | 82.4% | 38% | 60.6% | –
14 | CC(C)N(CCCN1CCN(C(c2ccccc2)c2ccc(Cl)cc2)CC1)c1cc(C(C)(C)C)ccc1O (stereo not drawn) | – | 0.39 µg/mL (≈ 0.73 µM) | 40.3% | – | – | –
15 | Cc1ccc(O)c(NCCCN2CCN(C(c3ccc(Cl)cc3)c3ccc(Cl)cc3)CC2)c1 | – | 0.48 µg/mL (≈ 0.991 µM) | 58.2% | – | – | –
16 | Cc1ccc(O)c(NCCCN2CCN(C(c3ccccc3)c3ccccc3)CC2)c1 | 11.2% | 0.038 µg/mL (≈ 0.0914 µM) | – | 51% | 79.3% | –
17 | Cc1ccc(O)c(N(CCCN2CCN(C(c3ccccc3)c3ccc(Cl)cc3)CC2)C(C)C)c1 (stereo not drawn) | – | 0.44 µg/mL (≈ 0.894 µM) | 44.4% | – | – | –
18 | Cc1ccc(O)c(N(CCCN2CCN(C(c3ccc(Cl)cc3)c3ccc(Cl)cc3)CC2)C(C)C)c1 | – | 2.2 µg/mL (≈ 4.18 µM) | 26.4% | – | – | –
19 | Cc1ccc(O)c(NCCCN2CCC(OC(c3ccccc3)c3ccccc3)CC2)c1 | – | 0.036 µg/mL (≈ 0.0836 µM) | – | 61.8% | 28.1% | Inhibition (Rattus norvegicus [22]): 28.3%
20 | Cc1ccc(O)c(NCCCN2CCC(C(O)(c3ccc(F)cc3)c3ccc(F)cc3)CC2)c1 | 25.4% | 0.025 µg/mL (≈ 0.0536 µM) | 86.9% | – | – | –
21 | Cc1ccc(O)c(NCCCN2CCC(C(O)(c3ccccc3)c3ccc(Cl)cc3)CC2)c1 (stereo not drawn) | 39.2% | 0.041 µg/mL (≈ 0.0882 µM) | 97.5% | 43.7% | 80.4% | Average score (Oryctolagus cuniculus [15]): 0; Average score (Oryctolagus cuniculus [16]): 0
22 | Cc1ccc(O)c(NCCCN2CCC(OC(c3ccccc3)c3ccc(Cl)cc3)CC2)c1 (stereo not drawn) | 26% | 0.084 µg/mL (≈ 0.181 µM) | 86% | 53.6% | 31.3% | –
23 | C[C@]12CCC(=O)C=C1CCC1[C@@H]2[C@@H](O)C[C@@]2(C)[C@H]1CC[C@]2(O)C(=O)CO (single isomer, unassigned) [HYDROCORTISONE] | – | – | – | – | – | Inhibition (Rattus norvegicus [23]): 6.99%; ED50 (Mus musculus [24]): 6.69 µg/mL (≈ 18.5 µM); Inhibition (Rattus norvegicus [25]): -16.4%; ED50 (Mus musculus [26]): 3.43 µg/mL (≈ 9.46 µM); ED50 (Mus musculus [27]): 3.09 µg/mL (≈ 8.52 µM); ED50 (Mus musculus [28]): 1.2 µg/mL (≈ 3.31 µM)
24 | Cc1c(C)c2c(c(C)c1O)CC[C@@](C)(CCC[C@H](C)CCC[C@H](C)CCCC(C)C)O2 [ALPHA-TOCOPHEROL] | – | 0.87 µg/mL (≈ 2.02 µM) | – | – | – | –
25 | CN(C)CCOC(c1ccccc1)c1ccccc1 [DIPHENHYDRAMINE] | 27.9% | – | – | – | – | ED50 (Mus musculus [29]): >300 µg/mL; ED50 (Mus musculus [30]): >300 µg/mL; ED50 (Mus musculus [31]): >300 µg/mL; Inhibition (Rattus norvegicus [19]): 52.8%
26 | CC(C(=O)O)c1ccc(C(=O)c2cccs2)cc1 (stereo not drawn) [SUPROFEN] | -0.7% | – | – | – | – | ED50 (Mus musculus [29]): 123.2 µg/mL (≈ 473 µM); ED50 (Mus musculus [30]): >300 µg/mL; ED50 (Mus musculus [31]): 15.4 µg/mL (≈ 59.2 µM); Inhibition (Rattus norvegicus [19]): 16.9%
